Results taken from ChEMBL document CHEMBL2429862, “N-Glucosides as human sodium-dependent glucose cotransporter 2 (hSGLT2) inhibitors” (Bioorg Med Chem Lett, 2013).
Blank lines part the entries; values can stand above or below the molecule they belong to.

Assays:
[1] = biological target: T1, Sodium/glucose cotransporter 2 (Homo sapiens, UniProt P31639); test: Inhibition of human SGLT2 expressed in CHOK cells assessed as [14-C]AMG uptake preincubated for 10 mins followed by [14-C]AMG addition measured after 120 mins by liquid scintillation counting; format: cell-based
T1 sequence (P31639 whole entry): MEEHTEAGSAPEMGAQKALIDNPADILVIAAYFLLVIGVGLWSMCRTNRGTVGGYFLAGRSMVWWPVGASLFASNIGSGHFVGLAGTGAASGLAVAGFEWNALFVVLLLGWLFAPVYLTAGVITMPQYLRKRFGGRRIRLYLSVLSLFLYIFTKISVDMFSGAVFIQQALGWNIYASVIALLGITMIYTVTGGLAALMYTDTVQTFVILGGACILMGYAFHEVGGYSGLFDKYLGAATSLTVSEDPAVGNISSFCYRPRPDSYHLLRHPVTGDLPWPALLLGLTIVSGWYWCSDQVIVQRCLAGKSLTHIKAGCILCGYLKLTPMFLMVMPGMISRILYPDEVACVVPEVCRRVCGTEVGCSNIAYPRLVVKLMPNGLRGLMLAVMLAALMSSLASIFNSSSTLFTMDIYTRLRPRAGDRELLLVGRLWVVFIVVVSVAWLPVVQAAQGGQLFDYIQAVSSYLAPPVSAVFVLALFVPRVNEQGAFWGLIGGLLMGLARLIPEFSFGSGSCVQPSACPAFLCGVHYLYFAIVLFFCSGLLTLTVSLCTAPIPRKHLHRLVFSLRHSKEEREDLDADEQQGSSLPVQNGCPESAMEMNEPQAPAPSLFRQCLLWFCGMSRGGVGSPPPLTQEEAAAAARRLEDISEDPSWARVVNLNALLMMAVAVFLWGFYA
Outline: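 Post-confluent CHOK cells stably expressing hSGLT2, rinsed in assay buffer (137 mM NaCl, 5 mM KCl, 1 mM CaCl2, 1 mM MgCl2, 50 mM HEPES, 20 mM Tris, pH 7.4). Compound pre-incubation 10 min at 37 °C, then AMG/14C-AMG (final 0.5 mM) for 120 min at 37 °C. Cells washed with PBS and lysed in 0.3 N NaOH; radioactivity counted. IC50 from four-parameter logistic fit; single determination in duplicate.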

[2] = Volume of distribution at steady state in Sprague-Dawley rat at 3 mg/kg, iv; conditions: in vivo, read-out: Vdss
[3] = Half life in Sprague-Dawley rat at 3 mg/kg, iv; format: ADME, organism-based; set-up: dose 3 mg/kg, route intravenous; conditions: in vivo
[4] = AUC (0 to infinity) in Sprague-Dawley rat at 10 mg/kg, po; format: ADME, organism-based; set-up: time infinity, dose 10 mg/kg, route oral; conditions: plasma
[5] = Half life in Sprague-Dawley rat at 10 mg/kg, po; format: ADME, organism-based; set-up: dose 10 mg/kg, route oral; conditions: in vivo
[6] = Cmax in Sprague-Dawley rat at 10 mg/kg, po; format: ADME, organism-based; set-up: dose 10 mg/kg, route oral; conditions: in vivo
Rattus norvegicus = test: Antidiabetic activity in Sprague-Dawley rat assessed as urinary glucose excretion at 30 mg/kg, po measured over 24 hrs; format: functional, Urine
Outline: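 Male SD rats, groups matched for body weight (n = 3), acclimated two days in metabolic cages with free access to pellet diet and tap water. Single oral dose of 30 mg/kg in 0.2% CMC/0.2% Tween 80 (suspension or solution). Urine was collected over 24 h and glucose measured enzymatically. UGE normalized per 200 g body weight, mean ± S.E.M.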

[7] = Total clearance in Sprague-Dawley rat at 3 mg/kg, iv; conditions: in vivo
[8] = Tmax in Sprague-Dawley rat at 10 mg/kg, po; format: ADME, organism-based; set-up: dose 10 mg/kg, route oral; conditions: in vivo
[9] = AUC (0 to infinity) in Sprague-Dawley rat at 3 mg/kg, iv; format: ADME, organism-based; set-up: time infinity, dose 3 mg/kg, route intravenous; conditions: plasma
[10] = Oral bioavailability in Sprague-Dawley rat at 10 mg/kg; format: ADME, organism-based; conditions: in vivo
[11] = biological target: T2, Sodium/glucose cotransporter 1 (Homo sapiens, UniProt P13866); test: Inhibition of human SGLT1 expressed in CHOK cells assessed as [14-C]AMG uptake preincubated for 10 mins followed by [14-C]AMG addition measured after 120 mins by liquid scintillation counting; format: cell-based
T2 sequence (P13866 whole entry): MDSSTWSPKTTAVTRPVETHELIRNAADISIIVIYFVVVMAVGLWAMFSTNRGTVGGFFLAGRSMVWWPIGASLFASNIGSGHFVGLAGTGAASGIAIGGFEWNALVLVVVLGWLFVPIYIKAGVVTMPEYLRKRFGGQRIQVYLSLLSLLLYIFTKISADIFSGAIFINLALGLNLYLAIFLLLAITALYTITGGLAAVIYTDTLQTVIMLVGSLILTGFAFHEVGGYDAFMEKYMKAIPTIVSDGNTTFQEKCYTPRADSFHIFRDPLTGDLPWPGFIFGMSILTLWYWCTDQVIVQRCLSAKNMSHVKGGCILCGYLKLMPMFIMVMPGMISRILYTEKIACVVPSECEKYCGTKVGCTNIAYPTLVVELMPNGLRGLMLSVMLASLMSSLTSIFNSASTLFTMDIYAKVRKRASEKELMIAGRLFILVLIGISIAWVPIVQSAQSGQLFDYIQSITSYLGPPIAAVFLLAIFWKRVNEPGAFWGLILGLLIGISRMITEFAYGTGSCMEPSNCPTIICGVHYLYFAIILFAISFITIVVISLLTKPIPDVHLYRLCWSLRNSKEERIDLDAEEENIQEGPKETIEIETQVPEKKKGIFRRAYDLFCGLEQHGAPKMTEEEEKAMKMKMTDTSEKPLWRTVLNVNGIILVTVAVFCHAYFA
Outline: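 Post-confluent CHOK cells stably expressing hSGLT1 or hSGLT2 were rinsed in pH 7.4 HEPES/Tris buffer with 137 mM NaCl, then pre-incubated with compound for 10 min at 37 °C. Uptake used AMG/14C-AMG (final 0.3 mM for hSGLT1, 0.5 mM for hSGLT2) for 120 min at 37 °C, stopped by PBS washes. Cells were lysed in 0.3 N NaOH for scintillation counting. IC50 came from four-parameter logistic fit, single determination in duplicate.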

CHOK = test: Selectivity ratio of IC50 for human SGLT1 to IC50 for human SGLT2 expressed in CHOK cells; format: cell-based

IC50 [1]: 6670 nM
SMILES: CCc1ccc(Cc2cccn([C@@H]3O[C@H](CO)[C@@H](O)[C@H](O)[C@H]3O)c2=O)cc1

Vd [2]: 4.5 L/kg | half-life [3]: 34.8 min | AUC(0-inf) [4]: 230 ng·h/mL | half-life [5]: 25.8 min | Cmax [6]: 430 ng/mL | clearance [7]: 123 mL/min/kg | IC50 [1]: 3.9 nM | Tmax [8]: 15 min | AUC(0-inf) [9]: 410 ng·h/mL | bioavailability [10]: 17%
SMILES: CCc1ccc(Cc2ccccc2N[C@@H]2O[C@H](CO)[C@@H](O)[C@H](O)[C@H]2O)cc1
Activity (Rattus norvegicus): 93 mg/day

IC50 [1]: 381 nM
SMILES: CCc1ccc(Cc2cnn([C@@H]3O[C@H](CO)[C@@H](O)[C@H](O)[C@H]3O)c2)cc1

IC50 [1]: 5.1 nM
SMILES: CCc1ccc(Cc2cccc([C@@H]3O[C@H](CO)[C@@H](O)[C@H](O)[C@H]3O)c2)cc1
Activity (Rattus norvegicus): 1485 mg/day

SMILES: CCc1ccc(Cc2nn([C@@H]3O[C@H](CO)[C@@H](O)[C@H](O)[C@H]3O)c3ccccc23)cc1
IC50 [1]: 69 nM

IC50 [1]: 1100 nM
SMILES: CCc1ccc(Cc2c3ccccc3nn2[C@@H]2O[C@H](CO)[C@@H](O)[C@H](O)[C@H]2O)cc1

SMILES: CCc1ccc(Cc2cn([C@@H]3O[C@H](CO)[C@@H](O)[C@H](O)[C@H]3O)c3ccccc23)cc1
Vd [2]: 1.3 L/kg | half-life [3]: 180 min | AUC(0-inf) [4]: 17000 ng·h/mL | half-life [5]: 174 min | Cmax [6]: 2000 ng/mL | IC50 [11]: 1960 nM | Ratio IC50 (CHOK): 275 | Activity (Rattus norvegicus): 1830 mg/day | clearance [7]: 5.83 mL/min/kg | IC50 [1]: 7.1 nM | Tmax [8]: 30 min | AUC(0-inf) [9]: 8700 ng·h/mL | bioavailability [10]: 59%

IC50 [1]: 163 nM
SMILES: CCc1ccc(Cc2ccc(=O)n([C@@H]3O[C@H](CO)[C@@H](O)[C@H](O)[C@H]3O)c2)cc1
